Data: ChEMBL document CHEMBL1125377, “Phenothiazines as lipid peroxidation inhibitors and cytoprotective agents” (1992)
Values after ≈ are worked out from the molar mass of the structure shown.

Organism: Oryctolagus cuniculus
Assay: In vitro inhibition of iron-dependent peroxidation of rabbit brain vesicular membrane lipids
Type: functional
Settings: not given
Method in brief: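 Rabbit brain homogenized 10% w/v in 25 mM Tris-HCl with 0.15 M KCl, pH 7.5, spun 10000g for 15 min. The supernatant was given the agent in DMSO and incubated with ADP (220 μM) and FeCl3 (2 μM) at 37 °C for 1 h; the control was not incubated. TBARS read at 532 nm as MDA against a standard curve. Reported as MIC, the minimum tested concentration giving ≥50% inhibition.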

Compound	MIC [µM]
CN(C)CCOc1ccc2c(c1)Nc1ccccc1S2.CS(=O)(=O)O	0.26
CN(C)CCOc1ccc2c(c1)Nc1ccccc1S2.Cl	0.093

Same assay, conditions: Oryctolagus cuniculus; read-out: MIC

Compound	MIC [µM]
CN(C)CCOc1ccc2c(c1C(=O)N(C)C)Nc1ccccc1S2	2.5 (≈ 0.894 µg/mL)
COc1ccc2c(c1C(=O)NCCN(C)C)Nc1ccccc1S2	2.6 (≈ 0.893 µg/mL)
NCCOc1ccc2c(c1)Nc1ccccc1S2	0.18 (≈ 0.0465 µg/mL)
CN(C)CCOc1ccc2c(c1)N(C)c1ccccc1S2	21 (≈ 6.31 µg/mL)
OCCN1CCN(CCCc2ccc3c(c2)Nc2ccccc2S3)CC1	0.17 (≈ 0.0628 µg/mL)
CN(C)CCCN1c2ccccc2Sc2ccc(Cl)cc21 [CHLORPROMAZINE]	10 (≈ 3.19 µg/mL)
c1ccc2c(c1)Nc1ccccc1S2 [PHENOTHIAZINE]	0.15 (≈ 0.0299 µg/mL)

Continued, values first:

MIC [µM]	Compound
0.14 (≈ 0.0421 µg/mL)	CN(C)CCCOc1ccc2c(c1)Nc1ccccc1S2
0.068 (≈ 0.0253 µg/mL)	OCCN1CCN(CCOc2ccc3c(c2)Nc2ccccc2S3)CC1
0.056 (≈ 0.016 µg/mL)	CN(C)CCOc1ccc2c(c1)Sc1ccccc1N2
0.089 (≈ 0.0267 µg/mL)	CN(C)CCCOc1ccc2c(c1)Sc1ccccc1N2
